Data as given in ChEMBL document CHEMBL1687920, “Structure-based discovery of inhibitors of microsomal prostaglandin E2 synthase-1, 5-lipoxygenase and 5-lipoxygenase-activating protein: promising hits for the development of new anti-inflammatory agents” (J Med Chem, 2011).

How the values were obtained:
[1] = target: T1, Polyunsaturated fatty acid 5-lipoxygenase (Homo sapiens, UniProt P09917); assay: Inhibition of 5-lipoxygenase in human neutrophils
T1 sequence (P09917 whole entry): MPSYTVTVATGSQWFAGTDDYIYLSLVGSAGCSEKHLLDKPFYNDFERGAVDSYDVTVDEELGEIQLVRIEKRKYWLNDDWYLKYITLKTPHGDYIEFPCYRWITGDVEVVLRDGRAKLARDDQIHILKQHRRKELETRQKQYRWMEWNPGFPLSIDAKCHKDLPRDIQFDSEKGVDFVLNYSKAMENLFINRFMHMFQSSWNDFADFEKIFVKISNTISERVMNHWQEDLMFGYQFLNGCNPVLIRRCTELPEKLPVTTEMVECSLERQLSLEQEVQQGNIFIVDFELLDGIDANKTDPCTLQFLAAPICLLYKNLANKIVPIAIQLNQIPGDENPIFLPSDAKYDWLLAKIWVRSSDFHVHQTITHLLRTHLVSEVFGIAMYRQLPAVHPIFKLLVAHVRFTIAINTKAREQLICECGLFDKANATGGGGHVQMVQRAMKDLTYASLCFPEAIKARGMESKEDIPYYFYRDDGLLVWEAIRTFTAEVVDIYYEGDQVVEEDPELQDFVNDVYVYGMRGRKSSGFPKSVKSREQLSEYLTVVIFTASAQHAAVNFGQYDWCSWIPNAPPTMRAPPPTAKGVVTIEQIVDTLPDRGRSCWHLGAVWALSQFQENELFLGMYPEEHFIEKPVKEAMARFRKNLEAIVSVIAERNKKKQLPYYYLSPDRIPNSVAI
Summary of the method: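 Human neutrophils stimulated with ionophore A23187 to probe FLAP-dependent 5-LO product formation. Compounds in DMSO (vehicle 0.3% v/v) screened at 30 μM and tested in concentration-response. A FLAP inhibitor served as control. n = 4-5 for the curves.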

[2] = target: T1, Polyunsaturated fatty acid 5-lipoxygenase; assay: Inhibition of human recombinant 5-lipoxygenase expressed in Escherichia coli MV1190 by cell free assay
Summary of the method: (§1)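 Cell-free activity assay with isolated human recombinant 5-LO. Compounds screened at 30 μM in DMSO, with 0.3% v/v DMSO as vehicle and BWA4C as positive control. IC50 taken from concentration-response curves. Means ± SE, n = 4-5.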

[3] = target: T2, Polyunsaturated fatty acid 5-lipoxygenase (Homo sapiens) (UniProt P09917); assay: Inhibition of human recombinant 5-lipoxygenase expressed in Escherichia coli MV1190 assessed as residual activity at 30 uM by cell free assay; summary of the method: as §1
T2 sequence (whole entry): T1 sequence (P09917 whole entry)

[4] = target: T2, Polyunsaturated fatty acid 5-lipoxygenase (Homo sapiens); assay: Inhibition of 5-lipoxygenase in human neutrophils assessed as residual activity at 30 uM; values are per cent of control
[5] = target: Prostaglandin E synthase / mPGES-1 (Homo sapiens) (UniProt O14684); assay: Inhibition of Prostaglandin E2 synthase-1 in IL1-beta stimulated microsomal fraction of human A549 cell assessed as residual activity at 30 uM; settings: Microsome
[6] = target: T2, Polyunsaturated fatty acid 5-lipoxygenase (Homo sapiens); assay: Inhibition of 5-lipoxygenase in human neutrophils assessed as residual activity at 10 uM; values are per cent of control
[7] = target: T2, Polyunsaturated fatty acid 5-lipoxygenase (Homo sapiens); assay: Inhibition of human recombinant 5-lipoxygenase expressed in Escherichia coli MV1190 assessed as residual activity at 10 uM by cell free assay; values are per cent of control

Sequence of Prostaglandin E synthase / mPGES-1 (Homo sapiens) (O14684 whole entry, looked up): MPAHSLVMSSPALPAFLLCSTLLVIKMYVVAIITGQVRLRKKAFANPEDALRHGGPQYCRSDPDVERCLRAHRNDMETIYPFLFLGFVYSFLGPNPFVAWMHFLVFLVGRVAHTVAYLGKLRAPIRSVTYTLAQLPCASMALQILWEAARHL

## c1ccc(CCCn2cc(-c3ccc(-c4cc5ccccc5c5ccccc45)cc3)nn2)cc1
[1]
  IC50: > 30 µM
[2]
  IC50: > 30 µM
[3]
  remaining activity: 82.9%
[4]
  residual activity: 85.7%
[5]
  remaining activity: 78.2%

## Oc1ccc(-c2ccc(-c3cn(CCCc4ccccc4)nn3)cc2)cc1
[1]
  IC50: > 30 µM
[2]
  IC50: > 30 µM
[3]
  remaining activity: 58.4%
[4]
  residual activity: 70.2%
[5]
  remaining activity: 73.6%

## c1ccc(CCCn2cc(-c3ccc(-c4ccc(Oc5ccccc5)cc4)cc3)nn2)cc1
[1]
  IC50: > 30 µM
[2]
  IC50: > 30 µM
[3]
  remaining activity: 59.2%
[4]
  residual activity: 70.1%
[5]
  remaining activity: 88.7%

## FC(F)(F)c1ccc(Cl)c(OCc2ccccc2-c2ccc(-c3cn(CCCc4ccccc4)nn3)cc2)c1
[1]
  IC50: > 30 µM
[2]
  IC50: 8.8 µM
[3]
  remaining activity: 10.1%
[4]
  residual activity: 52.7%
[5]
  remaining activity: 91.9%

## O=C(OCc1cn(CSc2ccccc2)nn1)c1ccccc1
[1]
  IC50: 9.3 µM
[2]
  IC50: > 30 µM
[3]
  remaining activity: 80.8%
[4]
  residual activity: 14.6%
[5]
  remaining activity: 76.1%

## O=Cc1ccc(-c2c(Cc3ccccc3)nnn2CSc2ccccc2)cc1
[1]
  IC50: 6 µM
[2]
  IC50: > 30 µM
[3]
  remaining activity: 57.3%
[5]
  remaining activity: 72.1%
[6]
  residual activity: 17.3%

## CN(C)c1cccc2c(S(=O)(=O)Nc3ccc(-c4ccc(-c5cn(CCCc6ccccc6)nn5)cc4)cc3)cccc12
[1]
  IC50: 2.8 µM
[2]
  IC50: 4.1 µM
[3]
  remaining activity: 5.1%
[5]
  remaining activity: 85%
[6]
  residual activity: 21.2%

## Cc1ccccc1CCn1cc(-c2ccc(-c3ccccc3COc3cc(C(F)(F)F)ccc3Cl)cc2)nn1
[1]
  IC50: > 30 µM
[2]
  IC50: > 30 µM
[3]
  remaining activity: 82.5%
[4]
  residual activity: 92.1%
[5]
  remaining activity: 87.9%

## O=C(O)c1ccc(S(=O)(=O)n2cc(-c3ccc(-c4ccccc4COc4cccc5ccccc45)cc3)nn2)cc1
[1]
  IC50: 0.6 µM
[2]
  IC50: 0.8 µM
[7]
  residual activity: 13.6%
[5]
  remaining activity: 59.8%
[6]
  residual activity: 3.5%

## Cc1ccccc1CCn1cc(-c2ccc(-c3ccccc3COc3cccc4ccccc34)cc2)nn1
[1]
  IC50: > 30 µM
[2]
  IC50: > 30 µM
[3]
  remaining activity: 78.4%
[4]
  residual activity: 84.5%
[5]
  remaining activity: 90%

## Cc1ccccc1CCn1cc(-c2ccc(-c3ccc(N)cc3)cc2)nn1
[1]
  IC50: 1.7 µM
[2]
  IC50: > 30 µM
[3]
  remaining activity: 60.7%
[5]
  remaining activity: 98.2%
[6]
  residual activity: 22%

## Oc1cccc(-c2ccc(-c3cn(CSc4ccccc4)nn3)cc2)c1
[1]
  IC50: 0.4 µM
[2]
  IC50: 27 µM
[3]
  remaining activity: 48.8%
[5]
  remaining activity: 60.1%
[6]
  residual activity: 1.1%

## c1ccc(CCCn2cc(-c3ccc(-c4ccccc4COc4cccc5ccccc45)cc3)nn2)cc1
[1]
  IC50: > 30 µM
[2]
  IC50: > 30 µM
[3]
  remaining activity: 77.4%
[4]
  residual activity: 79.9%
[5]
  remaining activity: 96.8%

## O=C(O)c1ccc(Cn2cc(-c3ccc(-c4ccccc4)cc3)nn2)c([N+](=O)[O-])c1
[1]
  IC50: 9.2 µM
[2]
  IC50: 6.7 µM
[3]
  remaining activity: 20%
[4]
  residual activity: 20.1%
[5]
  remaining activity: 12%

## Oc1ccc(-c2ccc(-c3cn(CSc4ccccc4)nn3)cc2)cc1
[1]
  IC50: 0.9 µM
[2]
  IC50: > 30 µM
[3]
  remaining activity: 62.3%
[5]
  remaining activity: 89%
[6]
  residual activity: 34.8%
